Assay results as given in ChEMBL document CHEMBL3784976 (J Med Chem, 2016).
Calls of active or inactive are those of the source. No cut-off for these calls is given here.

Columns and labels:
Plasma = assay: Unbound plasma concentration in Harlan Sprague-Dawley rat model of AITC-induced flinching at 1 mg/kg, po at 1 hr; assay type: ADME, organism-based; settings: in vivo
Summary of the method: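 Rats were given vehicle (2% HPMC/1% Tween-80) or compound orally at 1, 3, 10 or 30 mg/kg. After 1 h, 0.1% AITC was injected into one left ventral hind paw, and nocifensive flinching was recorded over the first minute. Unbound plasma concentration was measured at 1 h, n = 8 per dose. In vivo IC50/IC90 came from the exposure–response relationship across individual animals.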

[1] = biological target: Transient receptor potential cation channel subfamily A member 1 (Rattus norvegicus, UniProt Q6RI86); assay: Antagonist activity at rat TRPA1 expressed in tetracycline-inducible T-REx expression system transfected CHO cells assessed as inhibition of AITC-induced Ca2+ influx preincubated for 2 mins followed by AITC addition measured for 2 mins by Fluo-4 dye based FLIPR assay; assay type: cell-based
[2] = biological target: C-C chemokine receptor type 2 (Homo sapiens) (UniProt P41597); assay: Displacement of [125I]MCP-1 from human recombinant CCR2 expressed in HEK293 cells assessed as remaining radioligand binding at 10 uM after 60 mins by scintillation counting method relative to control; assay type: cell-based
[3] = biological target: Transient receptor potential cation channel subfamily V member 1 (Homo sapiens, UniProt Q8NER1); assay: Antagonist activity at human TRPV1 expressed in CHO cells assessed as inhibition of capsaicin-induced Ca2+ influx up to 10 uM preincubated for 2.5 mins followed by capsaicin addition measured for 1 min by luminescence assay; assay type: cell-based
MDR1 (human) = assay: Efflux ratio of apparent permeability from basolateral to apical side over apical to basolateral side in MDCK cells expressing human MDR1 after 120 mins by LC-MS/MS analysis; assay type: ADME, cell-based, Canis lupus familiaris; settings: dog
Summary of the method: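 Efflux ratio taken as Papp B→A / Papp A→B, measured in MDR1-transfected MDCK cells against MDCK vector-control cells.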

[4] = biological target: Histamine H2 receptor (Homo sapiens) (UniProt P25021); assay: Displacement of [125I]APT from human recombinant histamine H2 receptor expressed in CHO cells assessed as remaining radioligand binding at 10 uM after 120 mins by scintillation counting method relative to control; assay type: cell-based
Rattus norvegicus [5] = species: Rattus norvegicus; assay: Displacement of [3H]nitrendipine from L-type calcium channel dihydropyridine binding site in rat cerebral cortex assessed as remaining radioligand binding at 10 uM after 90 mins by scintillation counting method relative to control; assay type: tissue-based
[6] = biological target: Histamine H3 receptor (Homo sapiens) (UniProt Q9Y5N1); assay: Displacement of [3H]Na-Me-histamine from human recombinant histamine H3 receptor expressed in CHO cells assessed as remaining radioligand binding at 10 uM after 60 mins by scintillation counting method relative to control; assay type: cell-based
[7] = Oral bioavailability in rat at 30 mg/kg; assay type: ADME, organism-based; settings: in vivo
Summary of the method: (§1)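 Rats dosed orally at 30 mg/kg, or 10 mg/kg for one analogue, in 1% Tween 80/2% HPMC/97% water with methanesulfonic acid, pH 2.2.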

[8] = Ratio of unbound plasma concentration in Harlan Sprague-Dawley rat model of AITC-induced flinching at 10 mg/kg, po to IC50 for rat TRPA1 expressed in tetracycline-inducible T-REx expression system transfected CHO cells by 45Ca2+ uptake assay; assay type: ADME, organism-based; settings: in vivo
Summary of the method: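 Rats dosed orally at 1, 3, 10 or 30 mg/kg in 2% HPMC/1% Tween-80 vehicle. After 1 h, unbound plasma concentration measured (n = 8 per dose), intraplantar AITC (0.1%) given and flinching scored over the first minute. Unbound concentration divided by in vitro rat TRPA1 45Ca2+ IC50.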

[9] = biological target: Substance-P receptor (Homo sapiens) (UniProt P25103); assay: Displacement of [125I]-Substance P LYS3 from NK1 receptor in human U373MG cells assessed as remaining radioligand binding at 10 uM after 60 mins by scintillation counting method relative to control; assay type: cell-based; settings: U-373MG ATCC
[10] = biological target: Beta-1 adrenergic receptor (Homo sapiens) (UniProt P08588); assay: Displacement of (-)-[3H]CGP-12177 from human recombinant adrenergic beta1 receptor expressed in HEK293 cells assessed as remaining radioligand binding at 10 uM after 60 mins by scintillation counting method relative to control; assay type: cell-based
[11] = biological target: 5-hydroxytryptamine receptor 5A (Homo sapiens) (UniProt P47898); assay: Displacement of [3H]LSD from human recombinant 5HT5A receptor expressed in HEK293 cells assessed as remaining radioligand binding at 10 uM after 120 mins by scintillation counting method relative to control; assay type: cell-based
[12] = Clearance in rat at 0.5 mg/kg, iv as single dose; assay type: ADME, organism-based; settings: in vivo
[13] = biological target: 5-hydroxytryptamine receptor 2A (Homo sapiens) (UniProt P28223); assay: Displacement of [3H]ketanserin from human recombinant 5HT2A receptor expressed in HEK293 cells assessed as remaining radioligand binding at 10 uM after 60 mins by scintillation counting method relative to control; assay type: cell-based
[14] = biological target: 5-hydroxytryptamine receptor 6 (Homo sapiens) (UniProt P50406); assay: Displacement of [3H]LSD from human recombinant 5HT6 receptor expressed in CHO cells assessed as remaining radioligand binding at 10 uM after 120 mins by scintillation counting method relative to control; assay type: cell-based
[15] = biological target: 5-hydroxytryptamine receptor 1A (Homo sapiens) (UniProt P08908); assay: Displacement of [3H]8-OH-DPAT from human recombinant 5HT1A receptor expressed in HEK293 cells assessed as remaining radioligand binding at 10 uM after 60 mins by scintillation counting method relative to control; assay type: cell-based
Rattus norvegicus [16] = assay: fCmax in rat at 30 mg/kg, po; assay type: ADME, organism-based; settings: in vivo; summary of the method: as §1
[17] = biological target: 5-hydroxytryptamine receptor 1B (Rattus norvegicus) (UniProt P28564); assay: Displacement of [125I]CYP from 5HT1B receptor in rat cerebral cortex assessed as remaining radioligand binding at 10 uM after 120 mins by scintillation counting method relative to control; assay type: tissue-based
Rattus norvegicus [18] = species: Rattus norvegicus; assay: Displacement of [3H]PK-11195 from benzodiazepine receptor in rat heart assessed as remaining radioligand binding at 10 uM after 15 mins by scintillation counting method relative to control
[19] = biological target: Transient receptor potential cation channel subfamily V member 4 (Homo sapiens) (UniProt Q9HBA0); assay: Antagonist activity at human TRPV4 expressed in tetracycline-inducible T-REx expression system transfected CHO cells assessed as inhibition of 4alpha-PDD-induced Ca2+ influx up to 10 uM preincubated for 2.5 mins followed by 4alpha-PDD addition measured for 1 min by luminescence assay; assay type: cell-based
[20] = biological target: Somatostatin receptor type 4 (Homo sapiens) (UniProt P31391); assay: Displacement of [125I]Tyr11-somatostatin-14 from human recombinant SST4 receptor expressed in CHO cells assessed as remaining radioligand binding at 10 uM after 120 mins by scintillation counting method relative to control; assay type: cell-based
Rattus norvegicus [21] = assay: Antinociceptive activity in po dosed Harlan Sprague-Dawley rat assessed as inhibition of AITC-induced paw flinches pretreated for 1 hr followed by AITC injection measured for 1 min post injection; assay type: functional, organism-based
Summary of the method: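 Rats were dosed orally with vehicle (2% HPMC/1% Tween-80) or antagonist at 1, 3, 10 or 30 mg/kg. After 1 h, 0.1% AITC was injected into the left ventral hind paw. Flinching was recorded over the first minute post-injection. Unbound plasma concentrations were measured at 1 h (n = 8 per dose).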

Transient receptor potential cation channel subfamily V member 4 (Homo sapiens), sequence (Q9HBA0 whole entry): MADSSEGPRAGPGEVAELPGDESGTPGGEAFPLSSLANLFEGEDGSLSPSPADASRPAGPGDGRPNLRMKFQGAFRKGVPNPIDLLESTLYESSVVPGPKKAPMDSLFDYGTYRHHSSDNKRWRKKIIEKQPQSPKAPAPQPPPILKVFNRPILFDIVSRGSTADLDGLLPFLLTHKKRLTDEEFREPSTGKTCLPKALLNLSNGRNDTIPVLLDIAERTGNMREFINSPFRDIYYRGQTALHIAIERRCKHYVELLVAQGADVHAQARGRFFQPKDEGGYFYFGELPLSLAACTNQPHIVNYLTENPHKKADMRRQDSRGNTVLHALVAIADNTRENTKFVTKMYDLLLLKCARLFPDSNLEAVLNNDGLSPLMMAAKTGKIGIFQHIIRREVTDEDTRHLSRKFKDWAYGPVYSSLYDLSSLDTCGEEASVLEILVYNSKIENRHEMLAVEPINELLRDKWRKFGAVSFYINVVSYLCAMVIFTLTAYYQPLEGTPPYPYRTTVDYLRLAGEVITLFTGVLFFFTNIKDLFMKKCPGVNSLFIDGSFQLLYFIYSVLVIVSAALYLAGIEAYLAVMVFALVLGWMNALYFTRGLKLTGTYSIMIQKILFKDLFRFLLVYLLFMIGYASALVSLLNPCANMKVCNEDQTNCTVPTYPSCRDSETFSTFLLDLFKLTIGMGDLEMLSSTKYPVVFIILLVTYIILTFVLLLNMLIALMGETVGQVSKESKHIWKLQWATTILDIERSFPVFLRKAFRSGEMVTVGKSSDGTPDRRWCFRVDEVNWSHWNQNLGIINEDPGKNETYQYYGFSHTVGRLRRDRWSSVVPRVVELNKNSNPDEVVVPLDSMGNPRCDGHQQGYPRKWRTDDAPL
Beta-1 adrenergic receptor (Homo sapiens), sequence (P08588 whole entry, looked up): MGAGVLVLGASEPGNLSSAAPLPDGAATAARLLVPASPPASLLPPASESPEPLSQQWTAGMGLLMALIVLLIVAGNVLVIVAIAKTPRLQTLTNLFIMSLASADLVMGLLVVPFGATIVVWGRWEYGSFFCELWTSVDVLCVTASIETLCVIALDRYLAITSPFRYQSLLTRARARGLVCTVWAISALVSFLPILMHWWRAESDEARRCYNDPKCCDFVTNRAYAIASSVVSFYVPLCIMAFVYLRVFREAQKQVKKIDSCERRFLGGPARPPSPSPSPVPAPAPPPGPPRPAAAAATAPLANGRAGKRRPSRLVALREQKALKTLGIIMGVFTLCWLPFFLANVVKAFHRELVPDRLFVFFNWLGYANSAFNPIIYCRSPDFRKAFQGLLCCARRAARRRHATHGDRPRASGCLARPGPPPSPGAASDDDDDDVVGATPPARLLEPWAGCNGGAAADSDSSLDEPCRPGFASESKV
Histamine H2 receptor (Homo sapiens), sequence (P25021 whole entry): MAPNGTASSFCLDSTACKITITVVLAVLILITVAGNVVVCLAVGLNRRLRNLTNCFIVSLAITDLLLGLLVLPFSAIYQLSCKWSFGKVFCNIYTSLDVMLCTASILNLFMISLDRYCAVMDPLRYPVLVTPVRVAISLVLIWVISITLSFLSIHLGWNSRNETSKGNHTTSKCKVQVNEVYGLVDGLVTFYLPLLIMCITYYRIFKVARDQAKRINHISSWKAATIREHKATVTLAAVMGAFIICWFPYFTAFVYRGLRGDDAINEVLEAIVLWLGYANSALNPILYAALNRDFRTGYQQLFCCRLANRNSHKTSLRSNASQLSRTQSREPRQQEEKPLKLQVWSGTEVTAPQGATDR
5-hydroxytryptamine receptor 1A (Homo sapiens), sequence (P08908 whole entry): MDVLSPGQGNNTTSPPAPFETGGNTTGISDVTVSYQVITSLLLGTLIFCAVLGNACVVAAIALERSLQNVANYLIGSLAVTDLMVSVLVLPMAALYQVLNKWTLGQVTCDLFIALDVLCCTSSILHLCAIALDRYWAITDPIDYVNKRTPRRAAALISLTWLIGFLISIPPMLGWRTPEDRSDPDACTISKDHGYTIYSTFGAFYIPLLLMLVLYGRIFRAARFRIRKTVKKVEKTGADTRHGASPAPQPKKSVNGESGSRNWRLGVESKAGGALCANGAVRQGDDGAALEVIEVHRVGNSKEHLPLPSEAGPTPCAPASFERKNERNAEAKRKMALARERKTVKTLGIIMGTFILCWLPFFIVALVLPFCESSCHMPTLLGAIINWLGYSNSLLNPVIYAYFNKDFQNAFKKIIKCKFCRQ
Somatostatin receptor type 4 (Homo sapiens), sequence (P31391 whole entry): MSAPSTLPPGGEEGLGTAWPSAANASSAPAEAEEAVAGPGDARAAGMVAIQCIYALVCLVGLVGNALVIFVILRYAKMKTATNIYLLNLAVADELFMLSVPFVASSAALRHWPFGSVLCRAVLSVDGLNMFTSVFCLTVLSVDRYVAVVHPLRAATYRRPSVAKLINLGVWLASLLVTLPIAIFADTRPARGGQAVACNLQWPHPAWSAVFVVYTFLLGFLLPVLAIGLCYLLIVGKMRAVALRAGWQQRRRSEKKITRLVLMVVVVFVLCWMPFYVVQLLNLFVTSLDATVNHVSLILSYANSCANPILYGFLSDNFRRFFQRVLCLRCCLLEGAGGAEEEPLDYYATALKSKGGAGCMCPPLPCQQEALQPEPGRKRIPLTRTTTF
Transient receptor potential cation channel subfamily A member 1, sequence (Q6RI86 whole entry): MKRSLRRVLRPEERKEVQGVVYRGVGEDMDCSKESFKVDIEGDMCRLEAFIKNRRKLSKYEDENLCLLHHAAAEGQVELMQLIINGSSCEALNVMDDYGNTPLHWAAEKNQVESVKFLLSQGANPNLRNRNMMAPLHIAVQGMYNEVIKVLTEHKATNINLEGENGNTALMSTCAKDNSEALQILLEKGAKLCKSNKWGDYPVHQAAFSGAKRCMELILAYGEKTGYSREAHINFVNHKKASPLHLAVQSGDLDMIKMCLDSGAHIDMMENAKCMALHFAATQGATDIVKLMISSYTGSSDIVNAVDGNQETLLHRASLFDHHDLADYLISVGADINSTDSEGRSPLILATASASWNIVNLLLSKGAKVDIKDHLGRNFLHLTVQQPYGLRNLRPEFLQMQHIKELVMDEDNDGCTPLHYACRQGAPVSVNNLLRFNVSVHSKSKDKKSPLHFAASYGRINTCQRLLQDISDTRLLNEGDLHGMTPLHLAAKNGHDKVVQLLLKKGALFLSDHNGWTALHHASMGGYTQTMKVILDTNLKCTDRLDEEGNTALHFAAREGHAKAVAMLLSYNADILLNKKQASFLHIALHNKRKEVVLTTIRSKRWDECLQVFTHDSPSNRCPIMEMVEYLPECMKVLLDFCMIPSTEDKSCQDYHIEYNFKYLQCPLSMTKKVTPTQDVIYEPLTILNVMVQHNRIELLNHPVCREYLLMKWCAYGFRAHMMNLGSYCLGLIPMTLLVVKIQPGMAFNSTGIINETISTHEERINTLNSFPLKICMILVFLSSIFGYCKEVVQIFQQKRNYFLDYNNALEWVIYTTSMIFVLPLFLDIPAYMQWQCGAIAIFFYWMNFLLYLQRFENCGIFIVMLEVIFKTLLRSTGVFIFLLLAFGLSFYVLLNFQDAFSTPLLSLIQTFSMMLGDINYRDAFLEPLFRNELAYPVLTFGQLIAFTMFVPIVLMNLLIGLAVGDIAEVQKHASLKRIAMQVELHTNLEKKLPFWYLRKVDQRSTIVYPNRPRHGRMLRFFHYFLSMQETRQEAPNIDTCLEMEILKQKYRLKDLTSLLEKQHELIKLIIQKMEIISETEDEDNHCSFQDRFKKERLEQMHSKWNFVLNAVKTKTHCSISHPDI
Transient receptor potential cation channel subfamily V member 1, sequence (Q8NER1 whole entry): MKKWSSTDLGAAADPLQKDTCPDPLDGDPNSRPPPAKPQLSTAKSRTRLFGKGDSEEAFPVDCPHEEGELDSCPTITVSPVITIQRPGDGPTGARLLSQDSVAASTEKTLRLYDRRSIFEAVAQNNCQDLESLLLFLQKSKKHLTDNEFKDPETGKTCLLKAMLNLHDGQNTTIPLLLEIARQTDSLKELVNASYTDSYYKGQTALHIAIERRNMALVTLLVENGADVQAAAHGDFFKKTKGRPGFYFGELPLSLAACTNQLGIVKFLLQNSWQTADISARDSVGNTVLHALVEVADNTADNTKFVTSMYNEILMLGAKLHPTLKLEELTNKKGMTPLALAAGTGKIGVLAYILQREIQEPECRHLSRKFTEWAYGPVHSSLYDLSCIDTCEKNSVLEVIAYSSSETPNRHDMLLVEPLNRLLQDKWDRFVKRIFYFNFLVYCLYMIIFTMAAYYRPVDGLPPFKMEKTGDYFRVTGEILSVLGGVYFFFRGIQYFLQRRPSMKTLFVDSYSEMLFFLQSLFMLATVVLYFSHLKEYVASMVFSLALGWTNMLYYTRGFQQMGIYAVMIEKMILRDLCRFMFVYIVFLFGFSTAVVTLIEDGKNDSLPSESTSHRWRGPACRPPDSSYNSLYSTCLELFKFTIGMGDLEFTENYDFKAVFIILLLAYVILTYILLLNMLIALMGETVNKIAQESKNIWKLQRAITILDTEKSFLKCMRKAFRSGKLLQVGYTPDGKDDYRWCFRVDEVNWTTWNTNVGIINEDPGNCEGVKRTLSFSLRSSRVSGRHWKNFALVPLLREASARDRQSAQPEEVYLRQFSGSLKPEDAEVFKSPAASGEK
5-hydroxytryptamine receptor 2A (Homo sapiens), sequence (P28223 whole entry): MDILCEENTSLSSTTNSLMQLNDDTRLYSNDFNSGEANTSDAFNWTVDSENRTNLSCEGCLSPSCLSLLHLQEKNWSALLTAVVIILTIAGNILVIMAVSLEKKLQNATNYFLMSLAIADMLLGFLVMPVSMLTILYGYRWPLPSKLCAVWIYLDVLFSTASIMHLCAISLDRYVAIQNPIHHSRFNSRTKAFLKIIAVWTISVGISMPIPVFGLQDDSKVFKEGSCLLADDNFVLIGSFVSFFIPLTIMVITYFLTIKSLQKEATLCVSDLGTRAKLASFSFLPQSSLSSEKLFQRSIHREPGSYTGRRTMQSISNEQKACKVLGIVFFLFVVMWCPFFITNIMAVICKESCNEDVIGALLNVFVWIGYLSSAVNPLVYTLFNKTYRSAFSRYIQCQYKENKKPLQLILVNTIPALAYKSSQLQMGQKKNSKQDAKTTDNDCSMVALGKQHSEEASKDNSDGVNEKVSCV

With Cn1cnc2ncn(Cc3nc(CCc4ccc(Cl)cc4)no3)c(=O)c21 the “Cp(f)” value (Plasma) was 51 nM, the IC50 [1] was 20 nM and the Activity [2] was greater than 77%. The inhibition [3] was “inactive”, the efflux ratio at 2 h (MDR1 (human)) was 1.3 and the Activity [4] was greater than 77%. For the same compound, the Activity (Rattus norvegicus [5]) was greater than 77%, the Activity [6] was greater than 77% and the bioavailability [7] was 60%. The Ratio [8] was 8.2, the Activity [9] was greater than 77% and the Activity [10] was greater than 77%. For the same compound, the Activity [11] was greater than 77%, the clearance [12] was 41.7 mL/min/kg and the Activity [13] was greater than 77%. It also gave an Activity [14] greater than 77%, an Activity [15] greater than 77% and a fCmax (Rattus norvegicus [16]) of 2.2 µM. The Activity [17] was greater than 77%, the Activity (Rattus norvegicus [18]) was greater than 77% and the inhibition [19] was “inactive”. The Activity [20] was greater than 77% and the inhibition (Rattus norvegicus [21]) was “Dose-dependent effect”.
